Bioassay records deposited in PubChem by several laboratories.
V-ATPase pH: regulators of yeast V-ATPase proton pumping, primary screen, pHLuorin cytosolic pH fluorescence. response, % at 10 µM. S. cerevisiae. 350,000 tested, 0.37% active. AID 504577, 2011; in the data active = response mostly above about 7.3%, no sharp cut-off; inactive = mostly below about 5.4%; note: actives read high
Yeast superoxide: reduction of superoxide in aged yeast, primary screen, HTS. AID 2690, 2010. 330,000 tested, 0.18% active. superoxide response (% of plate mean), % at 10 µM. S. cerevisiae aged cells, superoxide DHE fluorescence; hits give low values;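 active = superoxide response under a set limit, about three screen SD below normal, cut at about 65% in these data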;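 note: yeast aged for seven days with compound at 30 °C before DHE staining; 100% = average MFI of all compound-treated wells on the plate with controls excluded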
AI-2 QS mod: Vibrio harveyi AI-2 quorum sensing modulators, primary screen, JMH597 strain, luminescence/OD600 ratio. Vibrio harveyi JMH597 AI-2 luminescence/OD600 ratio, 9 h; hits give low values; strain lacks LuxN and CqsS sensors; 0 = neutral-control median. activity change, % at 7.5 µM. 300,000 tested, 0.4% active. AID 2094, 2009; in the data active = activity change below about -75%, passing the limit was not always enough;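 note: luminescence divided by OD600 gain over 9 h not by final OD600 alone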
T cruzi repl: inhibitors of intracellular T. cruzi growth, primary screen, luminescence, NIH3T3 host cells. 300,000 tested, 1.4% active. inhibition, % (concentration not given with the values). T. cruzi beta-gal in NIH3T3, 90 h;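 active = mean inhibition across valid replicates above about 55%, limit read from the data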;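 note: signal also drops with host cell toxicity which is not excluded here; 0% = plate median of DMSO wells and 100% = zero luminescence signal; higher percent means less beta-gal luminescence so fewer parasites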
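System: NIH/3T3 fibroblasts plus reporter T. cruzi. Medium: DMEM plus 2% FBS. Probe or stimulus: 5000 reporter trypomastigotes per well. Compound: single 50 nL compound addition per well in DMSO. Incubation: co-culture of at least 90 h after 3 h attachment. Detection: GalScreen β-gal luminescence, detergent lysis, 60 min. Evaluation: parasite load inhibition, %.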
CendR NRP1 mod: modulators of CendR peptide binding to NRP-1, primary screen, biochemical, fluorescence polarization, uHTS; Neuropilin-1 (Homo sapiens), O14786; FAM-RPARPAR peptide binding to NRP-1; inhibition, % at 25 µM; 360,000 tested, 0.85% active; AID 602438, 2012;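 active = inhibition or corrected inhibition above about 18%, plus a signal ratio from 0.5 to 1.5, limit read from the data, passing the limit was not always enough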
HIF act: HIF pathway transcriptional activators, primary screen, cell-based, U2OS HRE-luciferase, luminescence | U2OS HRE-luciferase reporter; normalized: DMSO 0%, desferrioxamine 100% | activation, % at 7.5 µM (by protocol) | 300,000 tested, 0.32% active | AID 1910, 2009;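 active = mean activation of at least 10% of the iron chelator positive control signal, with at least half of replicates also reaching 10%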
VATPase regulator: yeast V-ATPase proton pumping modulators, confirmation, S. cerevisiae, pH-sensitive GFP, second cherry-pick; shares compounds with V-ATPase pH; response, % at 10 µM; S. cerevisiae pHLuorin cytosolic pH, V-ATPase proton transport; 980 tested, 2% active; in the data active = response above about 24%;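 note: plate controls were vehicle wells for no effect and positive control wells for full effect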
The depositor's hits bear a star; / = not tested or not shown. Only some compounds are listed: those with a hit (about 3% of all), similar ones and a draw of the others.

SMILES	V-ATPase pH	Yeast superoxide	AI-2 QS mod	T cruzi repl	CendR NRP1 mod	HIF act	VATPase regulator
COCCCn1c(=N)c(C(=O)NC2CCCCC2)cc2c(=O)n3ccccc3nc21	-5	91	14	/	-12	0	/
Cc1ccc(S(=O)(=O)NC2CC2)cc1[N+](=O)[O-]	-2	92	6	0	17	1	/
CN(C)/C=N/c1sc2c(c1C#N)CCCC2	11*	106	16	-3	-6	1	5
O=C(N/C(=C\c1ccc(Br)cc1)C(=O)N1CCOCC1)c1ccco1	14*	81	20	6	-2	0	-3
O=C1CN(C(=O)COc2ccc(Br)cc2Br)c2ccccc2N1	8.8*	114	0	-7	4	0	3
CCOC(=O)Cn1c2ccccc2c2nc3ccccc3nc21	-4	99	-5	1	-8	1	-53
CCN(C(=O)COC(=O)c1cc(-c2ccccc2)nc2ccc(Br)cc12)C1CCS(=O)(=O)C1 (centres undefined)	10.0*	107	14	9	9	1	-1
O=C(Cc1ccc([N+](=O)[O-])cc1)NC(C(=O)O)C(O)c1cccc([N+](=O)[O-])c1 (centres undefined)	0	100	21	-14	-7	1	/
Nc1nc(N)nc(-c2cc(C(F)(F)F)ccc2Cl)n1	-1	106	/	/	3	/	/
CCCc1nc2sc3c(c2c(=O)n1NC(=O)CCC(=O)O)CCCC3	8.6*	106	15	-13	7	0	-4
CC(=O)c1nnn(-c2ccccc2C#N)c1C	0	92	20	-17	-2	-1	/
O=C(Nc1ccc(F)cc1F)Nc1ccccc1C(=O)NCCN1CCNC1=O	1	92	36	-12	5	0	/
CCOC(=O)CC(=O)Nc1ccccc1C(=O)O	-8	101	18	-29	10	0	/
O=C(CSc1nc2ccccc2c(=O)n1NC(=O)Cc1ccccc1)NCc1ccccc1	15*	111	23	5	-7	0	2
CC(OC(=O)c1ccc(NS(=O)(=O)c2ccc3[nH]c(=O)[nH]c3c2)cc1)C(=O)Nc1ccc(Cl)cc1 (centres undefined)	-1	99	17	-10	-7	0	/
CCOC(=O)Cn1c(=O)cc(C)c2ccccc21	-6	98	23	-8	6	0	-1
Cc1cc(=O)n(CC(=O)O)c2ccccc12	-1	92	-10	1	1	1	/
CCOC(=O)C1CCN(C(=O)CCS(=O)(=O)c2ccc3c(c2)CCN3C(C)=O)CC1	-2	102	-2	5	-1	0	/
O=C(CN1Cc2ccccc2C1=O)Nc1ccc2c(c1)OCCO2	11*	102	-7	-18	-2	1	-3
CCc1noc(C)c1C(=O)N1CCN(S(=O)(=O)c2ccc(Cl)cc2)CC1	1	92	/	/	6	/	/
COc1ccc(S(=O)(=O)N2CCCCCC2)cc1NC(=O)CCNC(=O)c1ccc(Cl)cc1	/	/	/	/	-10	/	/
CCOC(=O)CCC(=O)Nc1ccccc1C(N)=O	7.7*	97	10	-10	-18	0	-8
CC1(C(=O)NCc2ccccc2)CSCC(=O)N1Cc1cccs1 (centres undefined)	/	/	/	/	16	/	/
O=C(Nc1cc(Cl)ccc1Cl)N1CCCC1	0	100	12	-5	-5	0	/
Cc1ccc(/C=N/NC(=O)Cn2nnc(N)n2)cc1	0	103	6	-13	5	0	/
SMILES	V-ATPase pH	Yeast superoxide	AI-2 QS mod	T cruzi repl	CendR NRP1 mod	HIF act	VATPase regulator
Cc1cccc(-c2n[nH]c(=S)n2Cc2ccccc2)c1	-6	85	-15	0	-17	0	/
COc1cc(NC(=O)c2cc3nc(C)cc(C)n3n2)c(OC)cc1Cl	/	98	26	34	-9	4	/
CCOC(=O)C(=O)c1cn(C2OCC(OC(C)=O)C(OC(C)=O)C2OC(C)=O)c2ccccc12 (centres undefined)	14*	104	13	-5	8	-1	-6
O=C(CSc1nc2ccccc2c(=O)n1NC(=O)Cc1ccccc1)NCc1ccco1	1	104	7	-8	-10	0	/
CC(=O)NCCNS(=O)(=O)c1ccc(C)c([N+](=O)[O-])c1	10*	87	29	-10	-8	0	1
CC(=O)c1nnn(-c2cccc(C#N)c2)c1C	13*	97	12	-35	-4	0	-1
CCOC(=O)Cn1c(C)cc(=O)c2ccccc21	0	92	18	-9	-1	2	-5
Cc1ccccc1OCC(=O)NNC(=O)Cc1ccc(S(=O)(=O)N2CCOCC2)s1	18*	104	16	-6	6	0	7
Cc1cscc1-c1cc2nc(NCCCN(C)C)n(C)c(=O)c2s1	/	/	/	/	-17	/	/
O=C(CSc1nnc(-c2ccncc2)o1)Nc1cccc(F)c1	-2	108	24	-10	-8	2	/
NS(=O)(=O)c1cccc(NC(=O)CSc2nnc(-c3ccccc3)o2)c1	-9	104	/	/	-12	/	0
O=C(Oc1ccc2c(-c3ccccc3)cc(=O)oc2c1)c1cccs1	2	92	21	-17	8	0	/
Nc1nc(NCC2CCCO2)nc(Nc2cccc(F)c2)c1[N+](=O)[O-] (centres undefined)	-3	104	19	-1	2	-1	/
CN(C(=O)c1ccc(NC(=O)Cc2ccc(NC(=O)C3CCCN(C(=O)C4CCCC4)C3)cc2)cc1)C1CC1 (centres undefined)	20*	112	/	/	-20	/	-6
CCN(CC)C(=O)c1cc2cc([N+](=O)[O-])ccc2s1	19*	91	20	3	12	0	3
O=C(Oc1ccc2ccc(=O)oc2c1)c1cccs1	25*	99	12	-13	-2	0	1
CCN(CC)c1nc2ccccc2[nH]1	-3	92	6	-3	10	0	/
CCc1noc(C)c1C(=O)N1CCN(S(=O)(=O)c2cccs2)CC1	7.1*	102	12	-26	11	-1	1
O=C(COc1ccccc1F)NNC(=O)Cc1ccc(S(=O)(=O)N2CCOCC2)s1	4	97	/	-3	7	0	/
O=c1[nH]n(-c2ccc(Cl)cc2)c(=O)c(Cl)c1Cl	2	121	41	-11	0	0	1
NC(=O)c1ccccc1OCC(=O)Nc1ccc2c(c1)OCCO2	7.3*	/	/	/	-1	/	0
